In ChEMBL document CHEMBL1759843, “Cytotoxic and antioxidant activities of diterpenes and sterols from the Vietnamese soft coral Lobophytum compactum” (Bioorg Med Chem Lett, 2011) one finds Activity and IC50 data, which are given here for eight molecules.

Calls of active or inactive are those of the source. The rule behind the calls is not given here.

Test [1] is described as follows: Antioxidant activity assessed as reduction of Copper(I) at 1 uM. The test is classed as functional.
Test [2] can be described thus: Antioxidant activity assessed as Cu2+ chelating activity at 1 uM. The test is classed as functional.
Test [3] in a line: Antioxidant activity assessed as reduction of Copper(I) at 5 uM. The class given is functional.
The subject of test [4] is A549. The test can be described thus: Cytotoxicity against human A549 cells after 72 hrs. The class given is functional, cell-based. The conditions noted are these: A549, 72 h. Put shortly:
(§1)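 Human A549 (lung) and HL-60 (leukemia) cancer cells were exposed to compounds up to a maximum of 100 µM, and cell growth was measured. IC50 is the concentration that inhibits 50% of cell growth, reported as mean ± SD of experiments run in triplicate. Mitoxantrone served as the reference compound.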

The nature of test [5]: Antioxidant activity assessed as trolox equivalents of peroxyl radical scavenging activity at 1 uM by ORAC assay. The class given is functional.
Test [6] is described as follows: Antioxidant activity assessed as Cu2+ chelating activity at 5 uM. The test is classed as functional.
Test [7] has as its system HL-60. The test can be described thus: Cytotoxicity against human HL60 cells after 72 hrs. The note with it: HL-60, 72 h. The test is classed as functional, cell-based. The gist of the method: as §1
A short description of test [8]: Antioxidant activity assessed as trolox equivalents of peroxyl radical scavenging activity at 5 uM by ORAC assay. The class given is functional.

With `CC(=O)OC(C)(C)[C@@H](C)CC[C@@H](C)[C@H]1CC[C@H]2[C@@H]3C[C@@H](O)[C@@]4(O)C[C@@H](O)CC[C@]4(C)[C@H]3CC[C@]12C`, the result in test [1], in test [2], in test [3], in test [5] and in test [6] was inactive. Moreover, the IC50 came out at 36.5 µM in test [4] and 42.8 µM in test [7].
With `O=C1c2c(O)ccc(O)c2C(=O)c2c(NCCNCCO)ccc(NCCNCCO)c21` [MITOXANTRONE], the IC50 stood at 7.83 µM in test [4] and 8.1 µM in test [7].
On to `C=C[C@@]1(C)CC[C@H](C2=CC[C@H](C(C)(C)O)OC2=O)C[C@@H]1C(=C)C` [LOBATRIENOLIDE], for which the outcome in test [1], in test [2], in test [3], in test [5] and in test [6] was inactive. In addition, the IC50 was 23 µM in test [4] and 24.8 µM in test [7].
As for `C=C1CC/C=C(\C)CC[C@@H](C2=CC[C@H](C(C)(C)O)OC2)C[C@H]1O` [LOBOCOMPACTOL B], the result in test [1], in test [2], in test [3] and in test [6] was inactive. Also, the IC50 is > 100 µM in test [4] and 37.5 µM in test [7]. Besides, the Activity in test [8] was determined as 1.3 µM.
Regarding `C=C1CC/C=C(\C)CC[C@H](C2=CC[C@H](C(C)(C)O)OC2)C[C@H]1O` [LOBOCOMPACTOL A], the outcome in test [1], in test [2], in test [3] and in test [6] was inactive. In addition, the IC50 is > 100 µM in test [4] and 48.2 µM in test [7]. In addition, the Activity in test [8] came to 1.4 µM.
For the molecule `C=C(CC[C@@H](C)[C@H]1CC[C@@H]([C@@H]2CC=C3C[C@@H](O)CC[C@]3(C)C2=O)[C@]1(C)CCO)C(C)C`, the result in test [1], in test [2], in test [3], in test [5] and in test [6] was inactive. Also, the IC50 in test [4] amounted to 4.97 µM; in test [7], 17.8 µM.
As for `C[C@H](CC[C@H](C)C(C)(C)O)[C@H]1CC[C@H]2[C@@H]3C[C@@H](O)[C@@]4(O)C[C@@H](O)CC[C@]4(C)[C@H]3CC[C@]12C`, the outcome in test [1], in test [2], in test [3], in test [5] and in test [6] was inactive. For the same molecule, the IC50 is > 100 µM in test [4] and 59.1 µM in test [7].
Regarding `C=C[C@@]1(C)CC[C@H](C2=CC[C@H](C(C)(C)O)OC2)C[C@@H]1C(=C)C` [LOBATRIENE], the result in test [1], in test [2], in test [3], in test [5] and in test [6] was inactive. The IC50 was determined as 31.1 µM in test [4] and 33.8 µM in test [7].

One may read the IC50 as the concentration needed to halve the response being measured. Read a high IC50 as lower potency.
